Results: article PMC3518307 (Bioorganic & medicinal chemistry letters, 2012)

What was measured:
telomerase = telomerase (Homo sapiens, UniProt O14746); assay: Telomerase inhibition assay using partially purified telomerase; assay type: biochemical
Method in brief: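 Partially purified telomerase, prepared by an adapted published procedure, used instead of the crude HeLa cell homogenate of the standard assay to limit extra nucleic acids that could bind bis-intercalators in the mix; IC50 from inhibition curves, with error values reported.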

[1] = target: reverse transcriptase from HIV-1 (Human immunodeficiency virus type 1 group M subtype B, UniProt P04585); assay: Single point assay of HIV-RT activity; assay type: biochemical; conditions: mono-intercalators

Sequence of telomerase (O14746 whole entry): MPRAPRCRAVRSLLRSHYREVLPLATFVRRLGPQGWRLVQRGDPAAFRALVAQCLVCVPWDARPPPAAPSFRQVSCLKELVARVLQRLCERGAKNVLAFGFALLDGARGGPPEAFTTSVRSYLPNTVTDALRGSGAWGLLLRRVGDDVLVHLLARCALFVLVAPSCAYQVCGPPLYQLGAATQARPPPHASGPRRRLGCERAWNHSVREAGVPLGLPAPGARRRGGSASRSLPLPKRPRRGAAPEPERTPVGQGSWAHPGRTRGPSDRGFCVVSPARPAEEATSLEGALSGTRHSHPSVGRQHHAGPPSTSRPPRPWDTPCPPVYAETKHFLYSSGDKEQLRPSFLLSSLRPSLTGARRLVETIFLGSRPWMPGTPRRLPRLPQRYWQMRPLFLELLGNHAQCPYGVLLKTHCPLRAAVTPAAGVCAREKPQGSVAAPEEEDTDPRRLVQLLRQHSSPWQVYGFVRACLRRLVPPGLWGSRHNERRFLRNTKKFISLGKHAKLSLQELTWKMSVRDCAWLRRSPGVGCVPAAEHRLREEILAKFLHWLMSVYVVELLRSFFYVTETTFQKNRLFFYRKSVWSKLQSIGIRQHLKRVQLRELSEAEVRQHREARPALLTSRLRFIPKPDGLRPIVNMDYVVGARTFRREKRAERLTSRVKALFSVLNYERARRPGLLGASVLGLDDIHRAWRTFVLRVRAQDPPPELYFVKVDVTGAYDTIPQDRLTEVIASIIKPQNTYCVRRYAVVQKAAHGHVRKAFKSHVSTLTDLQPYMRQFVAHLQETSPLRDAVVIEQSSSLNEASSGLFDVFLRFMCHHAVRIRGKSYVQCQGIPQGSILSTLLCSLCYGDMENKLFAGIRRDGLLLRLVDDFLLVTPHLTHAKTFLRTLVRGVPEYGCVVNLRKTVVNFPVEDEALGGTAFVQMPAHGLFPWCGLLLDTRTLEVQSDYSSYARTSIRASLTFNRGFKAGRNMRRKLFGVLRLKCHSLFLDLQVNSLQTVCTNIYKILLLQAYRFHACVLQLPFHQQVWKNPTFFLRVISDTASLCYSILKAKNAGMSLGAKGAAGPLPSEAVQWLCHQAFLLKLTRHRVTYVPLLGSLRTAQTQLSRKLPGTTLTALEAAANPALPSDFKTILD
Sequence of telomerase (O60832 whole entry partner): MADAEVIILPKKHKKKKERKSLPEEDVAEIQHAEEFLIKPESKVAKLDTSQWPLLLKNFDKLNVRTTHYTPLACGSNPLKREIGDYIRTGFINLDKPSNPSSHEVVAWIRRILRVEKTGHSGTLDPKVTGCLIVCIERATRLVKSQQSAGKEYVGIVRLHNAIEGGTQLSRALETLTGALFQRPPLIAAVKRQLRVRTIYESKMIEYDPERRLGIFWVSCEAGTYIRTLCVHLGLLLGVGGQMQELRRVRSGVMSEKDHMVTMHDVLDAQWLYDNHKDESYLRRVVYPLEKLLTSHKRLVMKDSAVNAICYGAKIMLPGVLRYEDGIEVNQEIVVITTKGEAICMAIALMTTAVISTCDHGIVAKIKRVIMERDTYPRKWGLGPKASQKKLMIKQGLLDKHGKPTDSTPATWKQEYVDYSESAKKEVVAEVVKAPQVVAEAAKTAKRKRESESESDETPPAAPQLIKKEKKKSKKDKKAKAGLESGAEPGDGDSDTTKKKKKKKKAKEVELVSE
Sequence of telomerase (Q9NPE3 whole entry partner): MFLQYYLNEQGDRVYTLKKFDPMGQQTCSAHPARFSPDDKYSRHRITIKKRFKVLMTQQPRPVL
Sequence of telomerase (Q9NX24 whole entry partner): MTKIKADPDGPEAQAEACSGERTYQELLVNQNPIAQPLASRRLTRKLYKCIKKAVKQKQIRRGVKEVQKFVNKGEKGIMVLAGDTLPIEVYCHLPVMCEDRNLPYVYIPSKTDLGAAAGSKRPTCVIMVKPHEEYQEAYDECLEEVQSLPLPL
Sequence of telomerase (Q9NY12 whole entry partner): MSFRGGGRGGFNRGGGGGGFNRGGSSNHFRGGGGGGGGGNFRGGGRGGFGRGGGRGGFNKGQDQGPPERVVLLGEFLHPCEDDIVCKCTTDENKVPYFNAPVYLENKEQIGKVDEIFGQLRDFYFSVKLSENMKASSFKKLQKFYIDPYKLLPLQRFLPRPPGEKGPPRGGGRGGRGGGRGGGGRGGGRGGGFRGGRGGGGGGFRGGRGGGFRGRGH
Sequence of telomerase (Q9BUR4 whole entry partner): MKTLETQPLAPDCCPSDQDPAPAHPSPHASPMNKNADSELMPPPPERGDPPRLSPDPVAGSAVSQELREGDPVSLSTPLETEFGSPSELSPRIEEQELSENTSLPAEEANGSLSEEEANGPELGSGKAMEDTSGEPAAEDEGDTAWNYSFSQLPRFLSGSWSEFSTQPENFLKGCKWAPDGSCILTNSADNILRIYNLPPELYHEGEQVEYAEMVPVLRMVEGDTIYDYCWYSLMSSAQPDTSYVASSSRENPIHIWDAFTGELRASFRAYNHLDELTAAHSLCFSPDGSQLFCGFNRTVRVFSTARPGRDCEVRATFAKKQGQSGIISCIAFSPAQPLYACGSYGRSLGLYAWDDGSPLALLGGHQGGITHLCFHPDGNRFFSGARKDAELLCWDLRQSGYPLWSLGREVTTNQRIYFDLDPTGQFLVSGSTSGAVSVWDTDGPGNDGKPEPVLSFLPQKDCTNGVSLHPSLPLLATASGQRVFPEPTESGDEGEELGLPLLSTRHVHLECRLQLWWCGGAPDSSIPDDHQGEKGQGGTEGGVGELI

| SMILES | IC50 (telomerase) [nM] | IC50 estimates against reverse transcriptase [1] |
| --- | --- | --- |
| NCCCC[C@H](NC(=O)CCNC(=O)C(N)CN)C(N)=O (some centres unmarked) [compound 1] | 103 | – |
| O=C(O)c1c2ccccc2nc2ccccc12 [9-Acridine carboxylic acid] | – | No inhibition observed |
| O=C(O)c1cccc2cc3ccccc3cc12 [1-Anthracene carboxylic acid] | – | No inhibition observed |
| O=C(O)c1ccc2cc3ccccc3cc2c1 [2-Anthracene carboxylic acid] | – | No inhibition observed |
| COc1ccc2nc3cc(Cl)ccc3c(N)c2c1 [9-Amino-6-Chloro-2-Methoxy acridine] | – | No inhibition observed |
